Results on six compounds are retold here after ChEMBL document CHEMBL3227949, “Antimalarials. 4. Trichloronaphthalene amino alcohols” (1979).

Calls of active or inactive are those of the source. No cut-off for these calls is given here.

Experiment [1] has as its system Plasmodium berghei. Description: Antimalarial activity against Plasmodium berghei infected in mouse assessed as change in mean survival time at 20 mg/kg, sc administered as single dose 72 hrs after parasite infection (reference value: 6.1 days). The class given is functional. Particulars: route subcutaneous.
For experiment [2], the system named is Plasmodium berghei. Description: Antimalarial activity against Plasmodium berghei infected in mouse assessed as change in mean survival time at 80 mg/kg, sc administered as single dose 72 hrs after parasite infection (reference value: 6.1 days). The class given is functional. Particulars: route subcutaneous.
Experiment [3] relates to Plasmodium berghei. Description: Antimalarial activity against Plasmodium berghei infected in mouse assessed as change in mean survival time at 640 mg/kg, sc administered as single dose 72 hrs after parasite infection (reference value: 6.1 days). Particulars: route subcutaneous. It counts as functional.
Experiment [4] concerns Plasmodium berghei. Description: Antimalarial activity against Plasmodium berghei infected in mouse assessed as change in mean survival time at 40 mg/kg, sc administered as single dose 72 hrs after parasite infection (reference value: 6.1 days). The class given is functional. Conditions: route subcutaneous.
In experiment [5] the test system is Plasmodium berghei. Description: Antimalarial activity against Plasmodium berghei infected in mouse assessed as change in mean survival time at 10 mg/kg, sc administered as single dose 72 hrs after parasite infection (reference value: 6.1 days). The class given is functional. Conditions: route subcutaneous.
The subject of experiment [6] is Plasmodium berghei. Description: Antimalarial activity against Plasmodium berghei infected in mouse assessed as curing of parasite infection at 160 mg/kg, sc administered as single dose 72 hrs after parasite infection. The class given is functional, organism-based. More on the design: dose 160 mg/kg. In a few lines: (§1)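 Mice (five per group) infected with P. berghei were given a single subcutaneous dose 72 h after infection. Increase in mean survival time over infected untreated controls was recorded, and an increase of at least 100% counted as activity. The screen was run by Rane Laboratories.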

For experiment [7], the system named is Plasmodium berghei. Description: Antimalarial activity against Plasmodium berghei infected in mouse assessed as curing of parasite infection at 320 mg/kg, sc administered as single dose 72 hrs after parasite infection. It counts as functional, organism-based. The arrangement: dose 320 mg/kg. In a few lines: as §1
Experiment [8] has as its system Plasmodium berghei. Description: Antimalarial activity against Plasmodium berghei infected in mouse assessed as curing of parasite infection at 640 mg/kg, sc administered as single dose 72 hrs after parasite infection. More on the design: dose 640 mg/kg. The class given is functional, organism-based.
Experiment [9] deals with Plasmodium berghei. Description: Antimalarial activity against sc dosed Plasmodium berghei infected in mouse assessed as dose resulting in mean survival time […]. The class given is functional. Conditions: read-out: MED.

For the compound `Cl.OC(CC1CCCCN1)c1cc(-c2ccc(Cl)cc2)cc2c(Cl)cc(Cl)cc12` (stereo not given), the MST in experiment [1] came out at 9.8 days; in [2] it was 16.6 days; in experiment [3] it was 6 days; in [4], 11.8 days; in [5], 3.6 days.
For the compound `CCCCN(CCCC)CCC(O)c1cc(-c2ccc(Cl)cc2)cc2c(Cl)cc(Cl)cc12.Cl` (stereo not given), the MST is 12.1 days in experiment [1] and 2.9 days in [5]. The outcome in experiment [6], in experiment [7] and in experiment [8] was Active.
As to `CCCCN(CCCC)CC(O)c1cc(-c2ccc(Cl)cc2)cc2c(Cl)cc(Cl)cc12.Cl` (stereo not given), the MST in experiment [1] amounted to 9.5 days; in [4], 10.5 days; in experiment [5] it was 7.9 days. Further, the minimal effective dose in [9] came to 10 mg/kg. Besides, in [8], the outcome was Active.
With `CCCCN(CCCC)CC(O)c1cc(-c2ccc(Cl)cc2)nc2c(Cl)cc(Cl)cc12.Cl` (stereo not given), in experiment [9], the minimal effective dose is 10 mg/kg.
Still for that read-out and setting: then `Cl.OC(c1cc(-c2ccc(Cl)cc2)nc2c(Cl)cc(Cl)cc12)C1CCCCN1` (stereo not given), with 5 mg/kg.
For `CC(=O)O.OC(c1cc(-c2ccc(Cl)cc2)cc2c(Cl)cc(Cl)cc12)C1CCCCN1` (stereo not given), the figures for the MST in experiment [1] and in experiment [5] were 1.1 days and 0.5 days, respectively. Further, in [9], the minimal effective dose is 20 mg/kg.
